Source: ChEMBL document CHEMBL1152649, “Synthesis, cytotoxicity and human telomerase inhibition activities of a series of 1,2-heteroannelated anthraquinones and anthra[1,2-d]imidazole-6,11-dione homologues” (2009)
The source made the active and inactive calls. No cut-off for these calls is given here.

Columns and labels:
OVCAR-8 = assay: Antiproliferative activity against human OVCAR8 cells assessed as cell growth at 10 uM; format: functional; settings: read-out: Activity
In short: (§1)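 NCI 60 cell line panel, single-dose screen (10^-5 M) run by the developmental therapeutics program protocol. Results are given as growth percent of treated cells relative to untreated control cells for each line.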

Malme-3M = assay: Antiproliferative activity against human MALME-3M cells assessed as cell growth at 10 uM; format: functional; settings: read-out: Activity; in short: as §1
PC-3 = assay: Antiproliferative activity against human PC3 cells assessed as cell growth at 10 uM; format: functional; settings: read-out: Activity; in short: as §1
TK-10 = assay: Antiproliferative activity against human TK10 cells assessed as cell growth at 10 uM; format: functional; settings: read-out: Activity
In short: (§2)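 NCI 60 cell line panel, single dose (10^-5 M), run per the Developmental Therapeutics Program protocol (one dose mean graph). Each result is the growth percentage of treated cells relative to untreated control cells.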

CCRF-CEM = assay: Antiproliferative activity against human CCRF-CEM cells assessed as cell growth at 10 uM; format: functional; settings: read-out: Activity; in short: as §1
A498 = assay: Antiproliferative activity against human A498 cells assessed as cell growth at 10 uM; format: functional; settings: read-out: Activity; in short: as §1
NCI/ADR-RES = assay: Antiproliferative activity against human NCI/ADR-RES cells assessed as cell growth at 10 uM; format: functional; settings: read-out: Activity; in short: as §1
SNB-75 = assay: Antiproliferative activity against human SNB75 cells assessed as cell growth at 10 uM; format: functional; settings: read-out: Activity; in short: as §2
SF-295 = assay: Antiproliferative activity against human SF295 cells assessed as cell growth at 10 uM; format: functional; settings: read-out: Activity; in short: as §1
NCI-H226 = assay: Antiproliferative activity against human NCI-H226 cells assessed as cell growth at 10 uM; format: functional; settings: read-out: Activity; in short: as §1
SN12C = assay: Antiproliferative activity against human SN12C cells assessed as cell growth at 10 uM; format: functional; settings: read-out: Activity; in short: as §1
EKVX = assay: Antiproliferative activity against human EKVX cells assessed as cell growth at 10 uM; format: functional; settings: read-out: Activity; in short: as §1
OVCAR-4 = assay: Antiproliferative activity against human OVCAR4 cells assessed as cell growth at 10 uM; format: functional; settings: read-out: Activity; in short: as §1
LOX IMVI = assay: Antiproliferative activity against human LOXIMVI cells assessed as cell growth at 10 uM; format: functional; settings: read-out: Activity; in short: as §1
A549 = assay: Antiproliferative activity against human A549 cells assessed as cell growth at 10 uM; format: functional; settings: read-out: Activity; in short: as §1
[1] = Cytotoxicity against human H1299 cells at 10 uM after 48 hrs by MTT assay; format: functional; settings: NCI-H1299, 48 h
In short: (§3)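 H1299 non-small cell lung cancer cells were grown in RPMI 1640 with 10% FBS, penicillin and streptomycin at 37 °C under 5% CO2. About 2 × 10³ cells per well were seeded and left 24 h. Compounds were dissolved fresh in DMSO, diluted into complete medium and applied for 48 h. MTT was then added for 4 h at 37 °C, followed by lysis buffer (20% SDS, 50% DMF) for 16 h, and absorbance was read at 550 nm.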

[2] = biological target: Telomerase reverse transcriptase (Homo sapiens) (UniProt O14746); assay: Inhibition of TERT in human H1299 cells assessed as residual transcriptional activity at 1 uM after 24 hrs by SEAP reporter gene assay; values are per cent of control
Sequence of Telomerase reverse transcriptase (Homo sapiens) (O14746 whole entry): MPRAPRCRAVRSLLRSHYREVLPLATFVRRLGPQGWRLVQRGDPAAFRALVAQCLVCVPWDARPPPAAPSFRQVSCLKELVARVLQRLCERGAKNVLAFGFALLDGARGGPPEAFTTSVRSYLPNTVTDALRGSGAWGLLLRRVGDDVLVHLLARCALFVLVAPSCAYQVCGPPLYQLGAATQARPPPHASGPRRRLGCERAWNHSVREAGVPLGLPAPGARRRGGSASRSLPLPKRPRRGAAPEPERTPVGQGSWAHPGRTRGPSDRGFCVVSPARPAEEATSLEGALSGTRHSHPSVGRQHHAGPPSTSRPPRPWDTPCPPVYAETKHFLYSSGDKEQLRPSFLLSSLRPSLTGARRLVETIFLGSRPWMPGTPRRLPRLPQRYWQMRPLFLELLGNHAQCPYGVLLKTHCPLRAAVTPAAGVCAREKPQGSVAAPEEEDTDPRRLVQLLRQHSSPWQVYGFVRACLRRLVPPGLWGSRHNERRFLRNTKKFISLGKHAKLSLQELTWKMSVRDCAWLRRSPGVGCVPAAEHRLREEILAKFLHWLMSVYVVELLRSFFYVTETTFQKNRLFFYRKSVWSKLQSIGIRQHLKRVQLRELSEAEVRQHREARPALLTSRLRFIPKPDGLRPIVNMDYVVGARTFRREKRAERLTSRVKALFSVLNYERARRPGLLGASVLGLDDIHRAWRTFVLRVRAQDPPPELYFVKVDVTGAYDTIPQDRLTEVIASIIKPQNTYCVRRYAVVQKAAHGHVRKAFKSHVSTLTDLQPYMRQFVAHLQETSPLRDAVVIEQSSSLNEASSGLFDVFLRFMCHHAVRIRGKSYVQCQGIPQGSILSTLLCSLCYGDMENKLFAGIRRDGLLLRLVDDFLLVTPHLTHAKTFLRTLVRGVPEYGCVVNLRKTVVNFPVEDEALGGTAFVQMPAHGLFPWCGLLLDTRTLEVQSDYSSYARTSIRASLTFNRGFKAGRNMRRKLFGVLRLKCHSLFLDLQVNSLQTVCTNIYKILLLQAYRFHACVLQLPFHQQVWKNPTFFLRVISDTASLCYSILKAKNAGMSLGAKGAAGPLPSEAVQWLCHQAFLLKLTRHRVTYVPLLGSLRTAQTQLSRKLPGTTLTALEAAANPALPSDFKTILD

DU-145 = assay: Antiproliferative activity against human DU145 cells assessed as cell growth at 10 uM; format: functional; settings: read-out: Activity; in short: as §1
MDA-MB-231 = assay: Antiproliferative activity against human MDA-MB-231 cells assessed as cell growth at 10 uM; format: functional; settings: read-out: Activity; in short: as §1
HL-60(TB) = assay: Antiproliferative activity against human HL-60(TB) cells assessed as cell growth at 10 uM; format: functional; settings: read-out: Activity
In short: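 NCI Developmental Therapeutics Program 60-cell-line one-dose screen at 10^-5 M. Readout is growth percentage of treated cells relative to untreated control cells.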

U-251 = assay: Antiproliferative activity against human U251 cells assessed as cell growth at 10 uM; format: functional; settings: read-out: Activity; in short: as §2
UACC-62 = assay: Antiproliferative activity against human UACC62 cells assessed as cell growth at 10 uM; format: functional; settings: read-out: Activity; in short: as §2
NCI-H522 = assay: Antiproliferative activity against human NCI-H522 cells assessed as cell growth at 10 uM; format: functional; settings: read-out: Activity; in short: as §1
OVCAR-5 = assay: Antiproliferative activity against human OVCAR5 cells assessed as cell growth at 10 uM; format: functional; settings: read-out: Activity; in short: as §1
HCT-116 = assay: Antiproliferative activity against human HCT116 cells assessed as cell growth at 10 uM; format: functional; settings: read-out: Activity; in short: as §1
T47D = assay: Antiproliferative activity against human T47D cells assessed as cell growth at 10 uM; format: functional; settings: read-out: Activity; in short: as §2
[3] = biological target: Telomerase reverse transcriptase (Homo sapiens) (UniProt O14746); assay: Inhibition of TERT in human H1299 cells assessed as residual transcriptional activity at 10 uM after 24 hrs by SEAP reporter gene assay; values are per cent of control
HT-29 = assay: Antiproliferative activity against human HT-29 cells assessed as cell growth at 10 uM; format: functional; settings: read-out: Activity; in short: as §1
HCC 2998 = assay: Antiproliferative activity against human HCC2998 cells assessed as cell growth at 10 uM; format: functional; settings: read-out: Activity; in short: as §1
UO-31 = assay: Antiproliferative activity against human UO31 cells assessed as cell growth at 10 uM; format: functional; settings: read-out: Activity; in short: as §2
UACC-257 = assay: Antiproliferative activity against human UACC257 cells assessed as cell growth at 10 uM; format: functional; settings: read-out: Activity; in short: as §2
SK-MEL-2 = assay: Antiproliferative activity against human SK-MEL-2 cells assessed as cell growth at 10 uM; format: functional; settings: read-out: Activity; in short: as §1
OVCAR-3 = assay: Antiproliferative activity against human OVCAR-3 cells assessed as cell growth at 10 uM; format: functional; settings: read-out: Activity; in short: as §1
SF-268 = assay: Antiproliferative activity against human SF268 cells assessed as cell growth at 10 uM; format: functional; settings: read-out: Activity; in short: as §1
HCT-15 = assay: Antiproliferative activity against human HCT15 cells assessed as cell growth at 10 uM; format: functional; settings: read-out: Activity; in short: as §1
[4] = Cytotoxicity against human H1299 cells at 100 uM after 48 hrs by MTT assay; format: functional; settings: NCI-H1299, 48 h; in short: as §3
[5] = biological target: Telomerase reverse transcriptase (Homo sapiens) (UniProt O14746); assay: Inhibition of telomerase in human H1299 cells up to 100 uM by TRAP assay; format: cell-based
In short: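 PCR-based telomeric repeat amplification protocol (TRAP). The telomerase source was total lysate of H1299 lung cancer cells, with protein measured against BSA standards. Controls were extract without inhibitor and RNase A-treated extract.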

SK-MEL-28 = assay: Antiproliferative activity against human SK-MEL-28 cells assessed as cell growth at 10 uM; format: functional; settings: read-out: Activity; in short: as §1
SF-539 = assay: Antiproliferative activity against human SF539 cells assessed as cell growth at 10 uM; format: functional; settings: read-out: Activity; in short: as §1
M14 = assay: Antiproliferative activity against human M14 cells assessed as cell growth at 10 uM; format: functional; settings: read-out: Activity; in short: as §1
COLO 205 = assay: Antiproliferative activity against human COLO205 cells assessed as cell growth at 10 uM; format: functional; settings: read-out: Activity; in short: as §1
[6] = Cytotoxicity against human H1299 cells at 1 uM after 48 hrs by MTT assay; format: functional; settings: NCI-H1299, 48 h; in short: as §3
[7] = Antiproliferative activity against human Hs 578T cells assessed as cell growth at 10 uM; format: functional; settings: read-out: Activity; in short: as §1
MOLT-4 = assay: Antiproliferative activity against human MOLT4 cells assessed as cell growth at 10 uM; format: functional; settings: read-out: Activity; in short: as §1
SNB-19 = assay: Antiproliferative activity against human SNB19 cells assessed as cell growth at 10 uM; format: functional; settings: read-out: Activity; in short: as §1

CCc1nc2ccc3c(c2[nH]1)C(=O)c1ccccc1C3=O
growth at 10 µM (OVCAR-8): 72.9% | growth at 10 µM (Malme-3M): 56.9% | growth at 10 µM (PC-3): 48.5% | growth at 10 µM (TK-10): 33.8% | growth at 10 µM (CCRF-CEM): 45.4% | growth at 10 µM (A498): 28.9% | growth at 10 µM (NCI/ADR-RES): 74.4% | growth at 10 µM (SNB-75): 55.1% | growth at 10 µM (SF-295): 75.8% | growth at 10 µM (NCI-H226): 75.9% | growth at 10 µM (SN12C): 68.5% | growth at 10 µM (EKVX): 52.3% | growth at 10 µM (OVCAR-4): 48.8% | growth at 10 µM (LOX IMVI): 40% | growth at 10 µM (A549): 68.2% | viability at 10 µM [1]: 82% | residual activity [2]: 70% | growth at 10 µM (DU-145): 61.6% | growth at 10 µM (MDA-MB-231): 78% | growth at 10 µM (HL-60(TB)): 41.8% | growth at 10 µM (U-251): 60.1% | growth at 10 µM (UACC-62): 51.4% | growth at 10 µM (NCI-H522): 41.5% | growth at 10 µM (OVCAR-5): 102% | growth at 10 µM (HCT-116): 47.6% | growth at 10 µM (T47D): 63% | residual activity [3]: 59% | growth at 10 µM (HT-29): 64.5% | growth at 10 µM (HCC 2998): 67.7% | growth at 10 µM (UO-31): 23.9% | growth at 10 µM (UACC-257): 39.7% | growth at 10 µM (SK-MEL-2): 40.1% | growth at 10 µM (OVCAR-3): 78.2% | growth at 10 µM (SF-268): 80.4% | growth at 10 µM (HCT-15): 42.2% | viability at 100 µM [4]: 37% | inhibition [5]: inactive | growth at 10 µM (SK-MEL-28): 86.8% | growth at 10 µM (SF-539): 83.2% | growth at 10 µM (M14): 60.1% | growth at 10 µM (COLO 205): 69.7% | viability at 1 µM [6]: 88% | growth at 10 µM [7]: -18.6% | growth at 10 µM (MOLT-4): 64.2% | growth at 10 µM (SNB-19): 74.9%
